Measurements: ChEMBL document CHEMBL5252676, “Dimeric polyphenols to pave the way for new antimalarial drugs” (RSC Med Chem, 2023)
pIC50: −log10 of the molar value. In brackets after ≈: the same amount, converted by molar mass.

Key:
[1] = Aqueous solubility of compound assessed as Cmax incubated for 3 days by UV spectrophotometer based shake-flask method; type: physicochemical; details: water (aqueous); time 3 day; read-out: Cmax
How it was run: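 Shake-flask: excess solid stirred overnight in MilliQ water at RT (~25 °C), filtered 0.45 μm, diluted, absorbance read at the λmax from a UV scan. Quantified against a 3-point calibration curve (R² > 0.95). Fresh saturated solutions were made on 3 consecutive days.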

[2] = Hemolytic activity in RBC (unknown origin) assessed as hemolysis at 100 ug/ml incubated for 1 hrs by absorbance based microplate reader analysis relative to control; type: toxicity, cell-based, Erythrocyte; details: red blood cells, at 100 µg/mL, read-out: Activity
How it was run: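 Human A⁺/O⁺ RBC, 10% v/v in PBS, exposed to compound at 100 μg mL⁻¹ final (DMSO < 1%), in duplicate, stirred 1 h at RT. Centrifuged, supernatant OD₅₅₀ read. % lysis = (sample − PBS)/(1% Triton X-100 − PBS) × 100.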

[3] = tested on: Plasmodium falciparum; assay: Antiplasmodial activity against chloroquine-sensitive Plasmodium falciparum 3D7 assessed as intraerythrocytic growth inhibition; type: functional, organism-based
How it was run: (§1)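 Asexual intraerythrocytic P. falciparum cultured at 37 °C in RPMI with glucose, hypoxanthine, gentamycin and 10% pooled human A+/O+ serum. DMSO stocks of 5–10 mg mL⁻¹ diluted in RPMI, final DMSO at most 1%. Eight two-fold dilutions tested in three consecutive assays. Growth read as Plasmodium lactate dehydrogenase activity at 650 nm against parasitized RBC (100%) and free RBC (0%). IC50 in triplicate; artemisinin and quinine as controls.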

[4] = Toxicity in zebrafish embryos assessed as reduction in egg hatching at 10 to 100 ug/ml measured 5 days post fertilization; set-up: species or system Danio rerio; details: in vivo, 120 h, dose 10-100 µg/ml, time 5 day
[5] = Toxicity in zebrafish embryos assessed as brain misshape at 10 to 100 ug/ml measured for 3 days; type: tissue-based, Danio rerio; details: in vivo, 72 h, dose 10-100 µg/ml, time 3 day
[6] = Toxicity in zebrafish embryo assessed as developmental defects at 10 to 100 ug/ml measured 24 hrs post fertilization; set-up: species or system Danio rerio; details: in vivo, dose 10-100 µg/ml
[7] = Toxicity in zebrafish embryos assessed as reduction in brain size at 10 to 100 ug/ml measured for 3 days; type: tissue-based, Danio rerio; details: in vivo, 72 h, dose 10-100 µg/ml, time 3 day
[8] = tested on: Plasmodium falciparum; assay: Antiplasmodial activity against chloroquine-resistant Plasmodium falciparum FcB1 assessed as intraerythrocytic growth inhibition; type: functional, organism-based; how it was run: as §1
[9] = Toxicity in zebrafish embryos assessed as modified heart rate at 10 to 100 ug/ml measured for 3 days; set-up: species or system Danio rerio; details: in vivo, 72 h, dose 10-100 µg/ml, time 3 day
[10] = Selectivity index, ratio of IC50 for cytotoxicity against HUVEC cells to IC50 for antiplasmodial activity against chloroquine-sensitive Plasmodium falciparum 3D7; type: toxicity, cell-based; details: human, read-out: Ratio IC50
[11] = Toxicity in zebrafish embryos assessed as reduction in egg hatching measured for 72 hrs; set-up: species or system Danio rerio; details: in vivo, dose 10-100 µg/ml
[12] = Cytotoxicity against HUVEC cells assessed as inhibition of cell growth incubated for 48 hrs by fluorescence based assay; type: toxicity; details: human
How it was run: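 HUVEC in EGM-2, at most 10 passages, seeded at 2.5 × 10⁴ cells/well and grown 24 h at 37 °C. Six 2-fold concentrations in triplicate (DMSO max 0.5%) for 48 h. PrestoBlue for 2–3 h, fluorescence 560–590 nm, growth compared with untreated cells. n = 3 separate tests.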

[13] = Toxicity in zebrafish embryo assessed as survival at 10 to 100 ug/ml measured 24 hrs post fertilization relative to control; set-up: species or system Danio rerio; details: in vivo, at 10 to 100 µg/mL, dose 10-100 µg/ml, read-out: Activity
How it was run: (§2)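 Zebrafish embryos were synchronized 24 h after collection and kept at 28 °C with chorion intact, 20 per condition in duplicate. They were exposed to 100, 50, 25 or 10 μg mL⁻¹ from 100 mg mL⁻¹ DMSO stocks (final DMSO under 0.1%), with medium renewed daily for 3 days. Aspect, hatching and mortality were followed to 96 hpf against 30 control embryos in water with 0.1% DMSO.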

[14] = tested on: Plasmodium falciparum; assay: Antiplasmodial activity against multidrug-resistant Plasmodium falciparum W2 assessed as intraerythrocytic growth inhibition; type: functional, organism-based; how it was run: as §1
[15] = Toxicity in zebrafish embryos assessed as survival at highest concentration measured for 3 days relative to control; set-up: species or system Danio rerio; details: in vivo, time 3 day, read-out: Activity; how it was run: as §2
[16] = Toxicity in zebrafish embryos assessed as egg hatching at 10 to 100 ug/ml measured for 72 hrs relative to control; type: tissue-based, Danio rerio; details: in vivo, at 10 to 100 µg/mL, dose 10-100 µg/ml

Compound | solubility thermodynamic at 72 h [1] [µM] | hemolysis at 1 h, 100 ug/ml [2] [%] | pIC50 [3] | Activity [4] | Activity [5] | Activity [6] | Activity [7] | pIC50 [8] | Activity [9] | selectivity ratio [10] | Activity [11] | IC50 at 48 h [12] [µM] | survival at 24 h [13] [%] | pIC50 [14] | survival at 72 h [15] [%] | Activity [16] [%]
O=C(OCCCOC(=O)c1ccccc1)c1ccccc1 | 7 (≈ 1.99 µg/mL) | < 1 | < 3.45 |  |  |  |  |  |  |  |  |  |  |  |  | 
O=C(NCCCOC(=O)c1cc(O)c(O)c(O)c1)c1cc(O)c(O)c(O)c1 | 2100 (≈ 797 µg/mL) | < 1 | 5.20 | Toxic | Non-Toxic | Non-Toxic | Non-Toxic | 5.33 | Non-Toxic | 11 | Dose-Dependent Effect | 59 | > 95 | 5.17 | > 90 | 
COCOc1cc(C(=O)OCCCOC(=O)c2cc(OCOC)c(OCc3ccc4ccccc4c3)c(OCOC)c2)cc(OCOC)c1OCc1ccccc1 |  | < 1 | 4.68 |  |  |  |  |  |  |  |  |  |  |  |  | 
O=C(OCCOC(=O)c1cc(O)c(O)c(O)c1)c1cc(O)c(O)c(O)c1 | 430 (≈ 157 µg/mL) | < 1 | 5.43 |  | Non-Toxic | Non-Toxic | Non-Toxic | 5.43 | Non-Toxic | 19 |  | 69 | > 95 | 5.17 | > 90 | 100
C=C[C@H]1CN2CC[C@H]1C[C@H]2[C@H](O)c1ccnc2ccc(OC)cc12 [QUININE] |  | < 1 | 6.22 |  |  |  |  |  |  |  |  |  |  |  |  | 
O=C(OCCCOC(=O)c1cc(O)c(OCCOCc2ccccc2)c(O)c1)c1cc(O)c(OCCOCc2ccccc2)c(O)c1 |  | < 1 | 5.49 |  |  |  |  |  |  | 5 |  | 15 |  |  |  | 
O=C(OCCCOC(=O)c1cc(O)c(O)c(O)c1)c1ccccc1 | 600 (≈ 199 µg/mL) | < 1 | 4.57 |  |  |  |  | 4.96 |  | 3 |  | 78 |  | 4.89 |  | 
O=C(OCCCOC(=O)c1cc(O)c(OCCO)c(O)c1)c1cc(O)c(O)c(O)c1 |  | < 1 | 4.70 |  |  |  |  | 5.37 |  | > 14 |  | > 118 |  | 5.12 |  | 
O=C(OCCCOC(=O)c1ccc(O)c(O)c1)c1ccc(O)c(O)c1 | 33 (≈ 11.5 µg/mL) | < 1 | 5.05 |  |  |  |  |  |  | > 42 |  | > 144 |  |  |  | 
COCOc1cc(C(=O)OCCCOC(=O)c2cc(OCOC)c(OCc3ccccc3)c(OCOC)c2)cc(OCOC)c1OCc1ccccc1 | 3 (≈ 2.21 µg/mL) | < 1 | 5.35 |  |  |  |  |  |  |  |  |  |  |  |  | 
O=C(OCCCOC(=O)c1cc(O)c(OCc2ccc3ccccc3c2)c(O)c1)c1cc(O)c(OCc2ccccc2)c(O)c1 |  | < 1 | 6.05 |  |  |  |  | 6.05 |  | 5 |  | 6.9 |  | 6.40 |  | 
O=C(OCCCOC(=O)c1cc(O)c(OCc2ccc3ccccc3c2)c(O)c1)c1cc(O)c(OCc2ccc3ccccc3c2)c(O)c1 |  | < 1 | 5.40 |  |  |  |  | 5.96 |  | 2.4 |  | 9.7 |  | 5.74 |  | 
O=C(Nc1ccc(OC(=O)c2cc(O)c(O)c(O)c2)cc1)c1cc(O)c(O)c(O)c1 | 66 (≈ 27.3 µg/mL) | < 1 | 5.41 |  |  |  |  | 5.51 |  | > 13 |  | > 121 |  | 5.54 |  | 
O=C(OCCCOC(=O)c1cc(O)c(O)c(O)c1)c1ccc(O)c(O)c1 | 280 (≈ 102 µg/mL) | < 1 | 5.26 |  |  |  |  | 5.31 |  | 41 |  | 84 |  | 5.12 |  | 
C[C@@H]1CC[C@H]2[C@@H](C)C(=O)O[C@@H]3O[C@@]4(C)CC[C@@H]1[C@]32OO4 [ARTEMISININ] |  | < 1 | 7.89 |  |  |  |  | 4.77 |  |  |  |  |  |  |  | 
O=C(OCCCCOC(=O)c1cc(O)c(O)c(O)c1)c1cc(O)c(O)c(O)c1 | 150 (≈ 59.1 µg/mL) | < 1 | 5.43 |  | Non-Toxic | Non-Toxic | Non-Toxic | 5.24 | Non-Toxic | > 35 |  | > 127 | > 95 | 5.30 | > 90 | 100
O=C(Nc1cccc(OC(=O)c2cc(O)c(O)c(O)c2)c1)c1cc(O)c(O)c(O)c1 | 300 (≈ 124 µg/mL) | < 1 | 5.68 |  |  |  |  | 5.43 |  | 6 |  | 54 |  | 5.47 |  | 
O=C(OCCCOC(=O)c1cc(O)c(O)c(O)c1)c1cc(O)cc(O)c1 | 1200 (≈ 437 µg/mL) | < 1 | 5.34 |  |  |  |  | 5.42 |  | > 21 |  |  |  | 5.44 |  | 
